The results in this text go back to ChEMBL document CHEMBL1136652, “Conformationally-restricted analogues and partition coefficients of the 5-HT3 serotonin receptor ligands meta-chlorophenylbiguanide (mCPBG) and meta-chlorophenylguanidine (mCPG)” (Bioorg Med Chem Lett, 2003).

The target of one series is Serotonin 3 (5-HT3) receptor. As to the kind of experiment: Binding affinity for 5-HT3 receptor of NG108-15 cells using [3H]GR-65630.
Settings: not given
Type of series: cell-based. The essentials: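 Competition binding against 1 nM [3H]GR65630 (84.2 Ci/mmol; KD 0.7 nM); nonspecific binding defined with […]. Incubation 30 min at room temperature, then filtration on presoaked glass fiber filters, ice-cold buffer wash, scintillation counting. Log concentration vs percent inhibition fitted by nonlinear least squares assuming 100% maximal inhibition; Ki from IC50 via Cheng-Prusoff.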
As usually defined, the Ki is the equilibrium dissociation constant of an inhibitor or competing ligand from its target. Read a low Ki as higher affinity. `Nc1nc(Nc2cccc(Cl)c2)n[nH]1` had a Ki greater than 10 µM.
Still for that read-out and setting: the same measure for `Nc1nc2ccc(Cl)cc2[nH]1`: 0.725 µM; for `Nc1ncnc(Nc2ccc3ccccc3c2)n1`: greater than 10 µM.
Turning to `NC1=Nc2cc(Cl)ccc2CN1`, the affinity, expressed as Ki, was 0.034 µM.
Turning to `Nc1ncnc(Nc2cccc(Cl)c2)n1`, the Ki is greater than 10 µM.
The same measure, in the same setting: then `CC1(C)N=C(N)N=C(N)N1c1cccc(Cl)c1`, with greater than 10 µM; and `Nc1nccc(Nc2cccc(Cl)c2)n1`, with 1.46 µM.
On the same count and under the same terms, the same measure for `CC1N=C(N)N=C(N)N1c1cccc(Cl)c1` (stereo not given): greater than 10 µM; for `Nc1ncnc(Nc2ccccc2)n1` [AMANOZINE]: greater than 10 µM.

Tested on in a further series: not listed separately
As to the kind of experiment: Partition coefficient in an aqueous 1-octanol buffer system by the shake-flask method. In kind it is physicochemical. Particulars: 1-octanol/aqueous buffer. The essentials:
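LogP_app by shake-flask in aqueous buffer/1-octanol at pH 7.4 (ionic strength 0.10 M NaCl), 23±1.0 °C. Aqueous-phase compound concentration measured spectrophotometrically; values are means of duplicate determinations run in triplicate.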
Broadly, the logD is the decadic logarithm of the distribution of all forms, ionised or not, between an organic phase and buffer at a given pH. In turn, `N=C(N)Nc1cc(Cl)c(Cl)c(Cl)c1` registered a logD of 1.16.
Molecule `N=C(N)Nc1ccccc1` [PHENYLGUANIDINE] returned a logD of -1.32.
Same read-out and setting: the same measure for `N=C(N)NC(=N)Nc1cccc(Cl)c1`: -0.38; for `N=C(N)NC(=N)Nc1ccccc1` [PHENYL BIGUANIDE]: -1.17; for `NC(N)=Nc1cccc(Cl)c1`: -0.64.
`N=C(N)NC(=N)Nc1cc(Cl)c(Cl)c(Cl)c1` returned a logD of 1.47.
